Common to all, as to format: functional
Assay [1] relates to Human alphaherpesvirus 1. Description: Antiviral activity against Herpes Simplex Virus-1 (McIntyre).
Assay [2] concerns Human alphaherpesvirus 2. Description: Antiviral activity against Herpes Simplex Virus-2(G).
For assay [3], the system named is Human alphaherpesvirus 1. The assay is described as follows: Antiviral activity against Herpes Simplex Virus-1(F).
Assay [4] relates to Human alphaherpesvirus 2. Description: Antiviral activity against Herpes Simplex Virus-2(Lyons).
Assay [5] concerns Raji. The assay is described as follows: Cytostatic activity against proliferation of Raji/0 cells. Particulars: Homo sapiens, read-out: ID50 (the source's name).
Assay [6] concerns Vaccinia virus. The assay is described as follows: Antiviral activity against vaccinia virus. The following applies: Orthopoxvirus vaccinia.
The test system of assay [7] is Raji. The assay is described as follows: Cytostatic activity against proliferation of Raji/TK cells. The following applies: Homo sapiens, read-out: ID50 (the source's name).
The test system of assay [8] is Human alphaherpesvirus 2. The assay is described as follows: Antiviral activity against Herpes Simplex Virus-2(196).
For assay [9], the system named is Human alphaherpesvirus 1. Description: Antiviral activity against Herpes Simplex Virus-1(KOS).
In assay [10] the test system is L1210. Description: Cytostatic activity against proliferation of L1210/0 cells. The following applies: Mus musculus, read-out: ID50 (the source's name). Summed up: (§1)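 Murine leukemia L1210 cells: parental L1210/0 and L1210/BdUrd, a thymidine-kinase-deficient mutant selected from L1210/0 by growth in the presence of 260 µg/mL 5-bromo-2'-deoxyuridine. Value is the dose inhibiting tumor cell proliferation by 50% (ID50).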

In assay [11] the test system is L1210. Description: Cytostatic activity against proliferation of L1210/BdU cells. Particulars: Mus musculus, read-out: ID50 (the source's name). Summed up: as §1
Assay [12] concerns Vesicular stomatitis virus. The assay is described as follows: Antiviral activity against vesicular stomatitis virus.
The subject of assay [13] is L1210. The assay is described as follows: Compound was tested for Cytostatic activity against proliferation of L1210/BdU cells (thymidine kinase deficient L1210 cell line). Particulars: Mus musculus, read-out: ID50 (the source's name). Summed up:
as §1

Assay [14] has as its system Raji. The assay is described as follows: Compound was tested for Cytostatic activity against proliferation of Raji/0 cells (human lymphoblast Raji cells line). The following applies: read-out: ID50 (the source's name).
In assay [15] the test system is L1210. Description: Compound was tested for Cytostatic activity against proliferation of L1210/0 cells (murine leukemia L1210 cell line). Particulars: Mus musculus, read-out: ID50 (the source's name). Summed up: as §1
Assay [16] deals with Raji. The assay is described as follows: Compound was tested for Cytostatic activity against proliferation of Raji/TK cells (thymidine kinase deficient Raji cell line). Particulars: Homo sapiens, read-out: ID50 (the source's name).

≈ marks a conversion by molar mass, not a printed value. A value given as a limit tells only on which side of the number the result lay.

Consider `CCCCCCCCc1cn([C@H]2C[C@@H]3OP(=O)(O)OC[C@H]3O2)c(=O)[nH]c1=O.N`, for which the MIC50 in [1] was above 200 µg/mL; in [2] it was above 200 µg/mL; in [3], above 200 µg/mL; in assay [4] it was above 200 µg/mL; in assay [6], 20 µg/mL; in assay [8] it was above 200 µg/mL. For the same compound, the MIC50 in assay [9] and in assay [12] was above 200 µg/mL throughout. Also, the IC50 in assay [5] came out at 165 µg/mL; in [7], 184 µg/mL; in assay [10] it was 164 µg/mL; in assay [11], 193 µg/mL.

Take `CCCCCc1cn([C@H]2C[C@H](O)[C@@H](CO)O2)c(=O)[nH]c1=O`: the MIC50 is 40 µg/mL (≈ 134 µM) in [1]; 70 µg/mL (≈ 235 µM) in assay [2]; 10 µg/mL (≈ 33.5 µM) in [3]; 70 µg/mL (≈ 235 µM) in [4]; 300 µg/mL (≈ 1010 µM) in [6]; above 400 µg/mL in assay [8]. Besides, the values for the MIC50 in [9] and in assay [12] were 20 µg/mL (≈ 67 µM) and above 400 µg/mL, respectively. The IC50 in assay [5] was 334 µg/mL (≈ 1120 µM); in assay [7] it was 328 µg/mL (≈ 1100 µM); in [10], 476 µg/mL (≈ 1600 µM); in [11], 477 µg/mL (≈ 1600 µM).

Turning to `CC(C)c1cn([C@H]2C[C@@H]3OP(=O)(O)OC[C@H]3O2)c(=O)[nH]c1=O.N`, the MIC50 in assay [1], in [2], in assay [3], in [4], in assay [6] and in assay [8] was above 200 µg/mL throughout. Further, the MIC50 in assay [9] and in assay [12] was above 200 µg/mL each time. The IC50 in assay [5], in assay [7], in [10] and in assay [11] was above 500 µg/mL throughout.

Regarding `CCCc1cn([C@H]2C[C@@H]3OP(=O)(O)OC[C@H]3O2)c(=O)[nH]c1=O.N`, the MIC50 was 150 µg/mL in assay [1]; 400 µg/mL in assay [2]; 300 µg/mL in assay [3]; 400 µg/mL in assay [4]; above 400 µg/mL in assay [6]; above 400 µg/mL in assay [8]. Moreover, the MIC50 in assay [9] was 150 µg/mL; in [12] it was above 400 µg/mL. The IC50 in assay [5], in [7], in assay [10] and in [11] was above 500 µg/mL each time.

Take `CCCCCCCCc1cn([C@H]2C[C@H](O)[C@@H](CO)O2)c(=O)[nH]c1=O`: the MIC50 in [1] was above 100 µg/mL; in assay [2] it was 100 µg/mL (≈ 294 µM); in [3], above 100 µg/mL; in [4], 100 µg/mL (≈ 294 µM); in [6], 7 µg/mL (≈ 20.6 µM); in assay [8] it was above 100 µg/mL. Also, the MIC50 in assay [9] and in assay [12] was above 100 µg/mL in each case. Further, the IC50 in assay [5] amounted to 52 µg/mL (≈ 153 µM); in assay [7] it was 140 µg/mL (≈ 411 µM); in assay [10], 66 µg/mL (≈ 194 µM); in assay [11] it was 72 µg/mL (≈ 212 µM).

Turning to `O=c1[nH]c(=O)n([C@H]2C[C@H](O)[C@@H](CO)O2)cc1/C=C/Br` [BRIVUDINE], the MIC50 in [1] stood at 0.02 µg/mL (≈ 0.06 µM); in assay [2] it was 1 µg/mL (≈ 3 µM); in assay [3], 0.02 µg/mL (≈ 0.06 µM); in assay [4], 1 µg/mL (≈ 3 µM); in [6], 2 µg/mL (≈ 6 µM); in [8], 100 µg/mL (≈ 300 µM). Besides, the MIC50 was 0.02 µg/mL (≈ 0.06 µM) in [9] and above 400 µg/mL in assay [12].

With `CCc1cn([C@H]2C[C@H](O)[C@@H](CO)O2)c(=O)[nH]c1=O` [EDOXUDINE], the MIC50 came to 0.2 µg/mL (≈ 0.78 µM) in assay [1]; 0.4 µg/mL (≈ 1.56 µM) in assay [2]; 2 µg/mL (≈ 7.8 µM) in assay [3]; 0.2 µg/mL (≈ 0.78 µM) in assay [4]; 0.7 µg/mL (≈ 2.73 µM) in assay [6]; 2 µg/mL (≈ 7.8 µM) in assay [8]. Further, the figures for the MIC50 in assay [9] and in assay [12] were 0.7 µg/mL (≈ 2.73 µM) and above 400 µg/mL, respectively. The IC50 is 2.9 µg/mL (≈ 11.3 µM) in assay [5], above 500 µg/mL in [7], 1.6 µg/mL (≈ 6.24 µM) in [10] and above 500 µg/mL in [11].

Consider `CC(C)c1cn([C@H]2C[C@H](O)[C@@H](CO)O2)c(=O)[nH]c1=O` [EPERVUDINE], for which the MIC50 in assay [1] was found to be 1 µg/mL (≈ 3.7 µM); in [2], 40 µg/mL (≈ 148 µM); in assay [3], 2 µg/mL (≈ 7.4 µM); in [4], 100 µg/mL (≈ 370 µM); in assay [6], 300 µg/mL (≈ 1110 µM); in assay [8], 400 µg/mL (≈ 1480 µM). Besides, the MIC50 is 7 µg/mL (≈ 25.9 µM) in assay [9] and above 400 µg/mL in assay [12]. Besides, the IC50 in assay [13], in [14], in [15] and in [16] was above 500 µg/mL each time.
